The record followed here is ChEMBL document CHEMBL1127486, “Design of cyclic deltorphins and dermenkephalins with a disulfide bridge leads to analogues with high selectivity for delta-opioid receptors” (J Med Chem, 1994).

Assay [1] deals with Delta-type opioid receptor (Rattus norvegicus, UniProt P33533). The experiment in a line: Inhibition of [3H][p-Cl-Phe-][…] binding to rat brain homogenate delta-opioid receptor. In short, it runs like this:
(§1)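 Whole brain membranes from male Sprague-Dawley rats, preincubated 30 min at 25 °C to remove endogenous opioids. Incubated 180 min at 25 °C with 0.75 nM [3H][p-ClPhe4]DPDPE (δ) or 0.5 nM [3H]CTOP (μ). Buffer was 50 mM Tris-HCl pH 7.4 with BSA, bacitracin, bestatin, captopril and toluenesulfonyl fluoride. Rapid filtration and scintillation counting. Duplicates, ≥3 experiments, nonlinear least-squares fit.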

The target in assay [2] is Mu-type opioid receptor (Cavia porcellus, UniProt P97266). The experiment in a line: In vitro inhibition of electrically evoked contractions in guinea pig ileum longitudinal muscle myenteric plexus. In kind it is functional, tissue-based. An outline of the steps: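 Longitudinal muscle–myenteric plexus strips from male Hartley guinea pigs (150–400 g) in 37 °C Krebs bicarbonate gassed with 95% O2/5% CO2. Transmural stimulation at 0.1 Hz, 0.4-ms pulses, supramaximal voltage. Bestatin, bacitracin and captopril added 3 min before cumulative peptide doses. Inhibition compares contraction height 3 min post-dose with the 1-min pre-dose mean.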

Assay [3] concerns the target Delta-type opioid receptor (Mus musculus, UniProt P32300). As to the kind of experiment: In vitro inhibition of electrically induced smooth muscle contractions of mouse vas deferens. In kind it is functional, tissue-based.
Assay [4] addresses Mu-type opioid receptor (Rattus norvegicus, UniProt P33535). As to the kind of experiment: Inhibition of [3H]CTOP binding to rat brain homogenate mu-opioid receptor. In short, it runs like this: as §1
A short description of assay [5]: Selectivity ratio against guinea pig ileum and mouse vas deferens contractions. In kind it is functional.
Assay [6] addresses Delta-type opioid receptor (Mus musculus) (UniProt P32300). The experiment in a line: In vitro percentage inhibition of electrically induced smooth muscle contractions of mouse vas deferens after the administration at 6000 nM. In kind it is functional. An outline of the steps: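 Vasa deferentia from male ICR mice (25–30 g) in 37 °C magnesium-free Krebs bicarbonate gassed with 95% O2/5% CO2. Transmural stimulation at 0.1 Hz, 2.0-ms pulses, supramaximal voltage. Peptidase inhibitors (bestatin, bacitracin, captopril) given 3 min before peptide. Percent inhibition is the 1-min pre-dose mean contraction height against height 3 min after peptide. Run in duplicate, repeated two or three times.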

Where only a bound is given, the exact number is not on record here.

Chain of Delta-type opioid receptor (Rattus norvegicus, UniProt P33533) (P33533 whole entry): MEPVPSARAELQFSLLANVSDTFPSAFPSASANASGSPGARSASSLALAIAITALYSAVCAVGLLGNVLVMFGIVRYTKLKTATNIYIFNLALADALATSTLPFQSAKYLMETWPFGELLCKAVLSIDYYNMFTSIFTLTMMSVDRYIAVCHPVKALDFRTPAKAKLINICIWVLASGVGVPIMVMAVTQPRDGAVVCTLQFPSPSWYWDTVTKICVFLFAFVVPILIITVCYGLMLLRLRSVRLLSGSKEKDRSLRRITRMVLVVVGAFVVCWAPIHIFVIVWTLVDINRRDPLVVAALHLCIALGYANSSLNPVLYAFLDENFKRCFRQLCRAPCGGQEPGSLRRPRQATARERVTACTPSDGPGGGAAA
Chain of Mu-type opioid receptor (Rattus norvegicus, UniProt P33535) (P33535 whole entry): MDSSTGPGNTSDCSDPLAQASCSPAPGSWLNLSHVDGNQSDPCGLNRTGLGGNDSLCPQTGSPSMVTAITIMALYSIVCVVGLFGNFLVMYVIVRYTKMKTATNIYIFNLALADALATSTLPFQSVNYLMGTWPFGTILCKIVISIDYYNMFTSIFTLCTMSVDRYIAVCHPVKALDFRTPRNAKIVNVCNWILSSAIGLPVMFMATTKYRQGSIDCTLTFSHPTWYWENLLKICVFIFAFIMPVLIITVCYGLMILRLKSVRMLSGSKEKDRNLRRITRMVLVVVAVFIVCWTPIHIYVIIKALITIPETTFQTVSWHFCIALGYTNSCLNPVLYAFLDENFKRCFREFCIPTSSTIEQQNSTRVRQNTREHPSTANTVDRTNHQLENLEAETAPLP
Chain of Mu-type opioid receptor (Cavia porcellus, UniProt P97266) (P97266 whole entry): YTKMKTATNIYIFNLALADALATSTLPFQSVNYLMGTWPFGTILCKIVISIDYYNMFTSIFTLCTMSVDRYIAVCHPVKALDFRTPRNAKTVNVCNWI
Chain of Delta-type opioid receptor (Mus musculus, UniProt P32300) (P32300 whole entry): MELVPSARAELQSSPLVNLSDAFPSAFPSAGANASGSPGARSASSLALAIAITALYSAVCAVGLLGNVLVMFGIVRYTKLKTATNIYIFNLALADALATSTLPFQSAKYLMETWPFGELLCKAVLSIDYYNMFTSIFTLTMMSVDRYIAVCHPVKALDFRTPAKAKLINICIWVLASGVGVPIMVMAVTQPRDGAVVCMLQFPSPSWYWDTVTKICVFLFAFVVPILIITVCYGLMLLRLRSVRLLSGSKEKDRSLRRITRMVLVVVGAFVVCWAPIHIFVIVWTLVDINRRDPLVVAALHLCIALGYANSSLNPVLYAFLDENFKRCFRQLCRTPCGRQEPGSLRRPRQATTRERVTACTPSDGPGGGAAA
Chain of Delta-type opioid receptor (Mus musculus) (P32300 whole entry): as above

In general, IC50 refers to the concentration that gives 50% inhibition. High values mean lower potency, low ones higher potency. In the case of `CC(C)[C@H](NC(=O)[C@@H]1NC(=O)[C@H](CC(=O)O)NC(=O)[C@H](Cc2ccccc2)NC(=O)[C@H](NC(=O)[C@@H](N)Cc2ccc(O)cc2)C(C)(C)SSC1(C)C)C(=O)NCC(N)=O` [listing 1 of 2 here], the IC50 in assay [1] stood at 0.21 µM; against Mu-type opioid receptor [2] it was 5.5 µM; in assay [3] it was 0.92 µM; at Mu-type opioid receptor [4], 1.2 µM.
Turning to `CC(C)[C@H](NC(=O)[C@@H]1NC(=O)[C@H](CC(=O)O)NC(=O)[C@H](Cc2ccccc2)NC(=O)[C@H](NC(=O)[C@@H](N)Cc2ccc(O)cc2)C(C)(C)SSC1(C)C)C(=O)NCC(N)=O` [listing 2 of 2 here], the Selectivity in assay [5] is recorded as 6.
For `CC(C)[C@H](NC(=O)[C@H]1NC(=O)[C@H](CC(=O)O)NC(=O)[C@H](Cc2ccccc2)NC(=O)[C@H](NC(=O)[C@@H](N)Cc2ccc(O)cc2)CSSC1(C)C)C(=O)NCC(N)=O` [listing 1 of 2 here], the IC50 is 0.0022 µM in assay [1], 1.1 µM at Mu-type opioid receptor [2], 0.00025 µM in assay [3] and 3.76 µM on Mu-type opioid receptor [4].
Regarding `CC(C)[C@H](NC(=O)[C@H]1NC(=O)[C@H](CC(=O)O)NC(=O)[C@H](Cc2ccccc2)NC(=O)[C@H](NC(=O)[C@@H](N)Cc2ccc(O)cc2)CSSC1(C)C)C(=O)NCC(N)=O` [listing 2 of 2 here], in assay [5], the Selectivity is given as 4400.
For `CC(C)[C@H](NC(=O)[C@H]1NC(=O)[C@H](CC(=O)O)NC(=O)[C@H](Cc2ccccc2)NC(=O)[C@H](NC(=O)[C@@H](N)Cc2ccc(O)cc2)C(C)(C)SSC1(C)C)C(=O)NCC(N)=O` [listing 1 of 2 here], the IC50 in assay [1] was determined as 0.0037 µM; against Mu-type opioid receptor [2], 68 µM; in assay [3] it was 0.0063 µM; at Mu-type opioid receptor [4], 26 µM.
Regarding `CC(C)[C@H](NC(=O)[C@H]1NC(=O)[C@H](CC(=O)O)NC(=O)[C@H](Cc2ccccc2)NC(=O)[C@H](NC(=O)[C@@H](N)Cc2ccc(O)cc2)C(C)(C)SSC1(C)C)C(=O)NCC(N)=O` [listing 2 of 2 here], in assay [5], the Selectivity is given as 11000.
Turning to `CC(C)[C@H](NC(=O)[C@@H]1CSSC[C@@H](NC(=O)[C@@H](N)Cc2ccc(O)cc2)C(=O)N[C@@H](Cc2ccccc2)C(=O)N[C@@H](CC(=O)O)C(=O)N1)C(=O)NCC(N)=O`, in assay [5], the Selectivity came to 13.
Turning to `CC(C)C(NC(=O)[C@H]1NC(=O)[C@H](CCC(=O)O)NC(=O)C(Cc2ccccc2)NC(=O)[C@H](NC(=O)[C@@H](N)Cc2ccc(O)cc2)C(C)(C)SSC1(C)C)C(=O)NCC(N)=O` (single isomer, unassigned), the Selectivity in assay [5] amounted to 3200. The IC50 in assay [1] was 0.0057 µM; at Mu-type opioid receptor [2], 7.1 µM; in assay [3], 0.00224 µM; at Mu-type opioid receptor [4], 4.9 µM.
For orientation: inhibition means the share of the control response that was lost under treatment. In the case of `CCCC[C@H](NC(=O)[C@H]1NC(=O)[C@H](Cc2c[nH]cn2)NC(=O)C(Cc2ccccc2)NC(=O)[C@H](NC(=O)[C@@H](N)Cc2ccc(O)cc2)C(C)(C)SSC1(C)C)C(=O)N[C@@H](CC(=O)O)C(=O)O` (single isomer, unassigned), in assay [5], the Selectivity is below 1.5. The inhibition in assay [6] stood at 43.5%. Also, the IC50 was 0.00511 µM in assay [1], 4.5 µM against Mu-type opioid receptor [2] and 1.9 µM at Mu-type opioid receptor [4].
In the case of `CCCC[C@H](NC(=O)[C@H]1NC(=O)[C@H](CC(=O)O)NC(=O)C(Cc2ccccc2)NC(=O)[C@H](NC(=O)[C@@H](N)Cc2ccc(O)cc2)C(C)(C)SSC1(C)C)C(=O)NCC(N)=O` (single isomer, unassigned), the Selectivity in assay [5] stood at 16000. Also, the IC50 is 0.00483 µM in assay [1], 137 µM at Mu-type opioid receptor [2], 0.0088 µM in assay [3] and 54.6 µM on Mu-type opioid receptor [4].
Taken in the same sequence, the figures for `CC(C)C(NC(=O)[C@H]1NC(=O)[C@H](CO)NC(=O)C(Cc2ccccc2)NC(=O)[C@H](NC(=O)[C@@H](N)Cc2ccc(O)cc2)C(C)(C)SSC1(C)C)C(=O)NCC(N)=O` (single isomer, unassigned) were 150, 0.01 µM, 13.5 µM, 0.0918 µM and 3.3 µM.
Take `CCCC[C@H](NC(=O)[C@H]1NC(=O)[C@H](Cc2c[nH]cn2)NC(=O)C(Cc2ccccc2)NC(=O)[C@H](NC(=O)[C@@H](N)Cc2ccc(O)cc2)C(C)(C)SSC1(C)C)C(=O)N[C@@H](CC(=O)O)C(N)=O` (single isomer, unassigned): the Selectivity in assay [5] was 1700. Also, the IC50 in assay [1] is 0.0034 µM; against Mu-type opioid receptor [2], 22 µM; in assay [3] it was 0.0127 µM; at Mu-type opioid receptor [4], 10.2 µM.
Regarding `CSCCC(NC(=O)[C@H](CC(C)C)NC(=O)[C@H](Cc1c[nH]cn1)NC(=O)[C@H](Cc1ccccc1)NC(=O)C(CCSC)NC(=O)[C@@H](N)Cc1ccc(O)cc1)C(=O)N[C@@H](CC(=O)O)C(N)=O` (stereo in doubt) [listing 1 of 2 here], the IC50 was 0.00047 µM in assay [1], 3.4 µM at Mu-type opioid receptor [2], 0.00028 µM in assay [3] and 1.9 µM on Mu-type opioid receptor [4].
For the compound `CSCCC(NC(=O)[C@H](CC(C)C)NC(=O)[C@H](Cc1c[nH]cn1)NC(=O)[C@H](Cc1ccccc1)NC(=O)C(CCSC)NC(=O)[C@@H](N)Cc1ccc(O)cc1)C(=O)N[C@@H](CC(=O)O)C(N)=O` (stereo in doubt) [listing 2 of 2 here], in assay [5], the Selectivity came out at 12000.
In turn, `CC(C)[C@H](NC(=O)[C@H](CC(=O)O)NC(=O)[C@H](Cc1ccccc1)NC(=O)[C@@H](C)NC(=O)[C@@H](N)Cc1ccc(O)cc1)C(=O)N[C@H](C(=O)NCC(N)=O)C(C)C` (stereo in doubt; form 1) [DELTORPHIN C] registered an IC50 against Mu-type opioid receptor [2] of 2.89 µM.
